TDP2 absorb: human TDP2 enzyme inhibitors, primary screen, biochemical, epi absorbance, recombinant enzyme; T5PNP hydrolysis, p-nitrophenol absorbance 415 nm; inhibition, % at 12.8 µM; 0.34% of 370,000 active;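 active = inhibition above the mean of all tested compounds plus 3 SD, set per campaign, cut at about 25% in these data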;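 note: 0% = DMSO with enzyme and 100% = buffer with substrate but no TDP2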
Target sequence (O95551 whole entry, looked up): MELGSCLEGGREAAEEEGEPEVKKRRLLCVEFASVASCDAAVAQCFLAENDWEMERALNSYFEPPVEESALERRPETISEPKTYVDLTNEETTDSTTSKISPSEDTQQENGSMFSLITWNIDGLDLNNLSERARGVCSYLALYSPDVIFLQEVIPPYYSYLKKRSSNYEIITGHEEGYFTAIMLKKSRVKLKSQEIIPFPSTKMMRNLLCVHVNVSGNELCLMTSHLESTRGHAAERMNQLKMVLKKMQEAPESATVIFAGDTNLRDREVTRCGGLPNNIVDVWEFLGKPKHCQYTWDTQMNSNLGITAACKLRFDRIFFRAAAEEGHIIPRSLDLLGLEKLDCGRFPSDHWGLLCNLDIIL
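System – recombinant human TDP2 · Quantity – TDP2 enzyme at 120 nM final · Doses – single concentration, 12.8 µM nominal, with 1% DMSO · Incubation – 2 h at 37 °C · Measured by – epi absorbance of p-nitrophenol freed from T5PNP by hydrolysis · Read-out – % inhibition relative to enzyme-containing and enzyme-free wells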
NSD2 HMT inh: NSD2 histone methyltransferase inhibitors, primary screen, biochemical, AlphaScreen, single concentration, set 2. inhibition, % at 12.5 µM. AID 743445, 2014. 0.54% of 310,000 active. NSD2 peptide methylation, 120 min. Histone-lysine N-methyltransferase NSD2 (Homo sapiens), O96028; in the data active = inhibition above about 50%
UHRF1 binding: UHRF1 methylated DNA binding inhibitors, primary screen, counter-screen for MBD2 inhibitor project, biochemical, TR-FRET, human UHRF1, single concentration; E3 ubiquitin-protein ligase UHRF1 (Homo sapiens), Q96T88; UHRF1 binding to methylated oligo; inhibition, % at 4.4 µM; 0.75% of 370,000 active; in the data active = inhibition above about 21%;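 note: UHRF1 SRA domain binding a hemimethylated CpG hairpin DNA probe; 0% = median of test compound wells and 100% = reference inhibitor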
MBD2 DNA inh: inhibitors of MBD2 binding to methylated DNA, primary screen, biochemical, TR-FRET, DNA-binding domain, human; Methyl-CpG-binding domain protein 2 (Homo sapiens), Q9UBB5; MBD2 binding to methylated oligonucleotide; inhibition, % at 4.4 µM; 0.31% of 370,000 active; AID 686964, 2013; in the data active = inhibition above about 13%
CASP6 VEID inh: human caspase-6 inhibitors, primary screen, biochemical, VEID-R110 fluorescence, single point, set 2; P55212; purified caspase-6, Z-VEID-R110 cleavage fluorescence; 0.53% of 350,000 active; AID 686996, 2013; inhibition, % at 12.5 µM;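 active = mean inhibition across replicates at least about 35%, with every replicate also reaching that limit, limit read from the data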;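 note: 0% = median of neutral control wells and 100% = no fluorescence left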
Target sequence (P55212 24-179 limits assumed): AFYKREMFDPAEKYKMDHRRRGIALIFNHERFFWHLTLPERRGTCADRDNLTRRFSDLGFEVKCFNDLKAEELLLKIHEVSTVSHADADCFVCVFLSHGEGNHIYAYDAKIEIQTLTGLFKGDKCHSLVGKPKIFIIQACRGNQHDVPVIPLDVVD
Target sequence (P55212 194-293 limits assumed): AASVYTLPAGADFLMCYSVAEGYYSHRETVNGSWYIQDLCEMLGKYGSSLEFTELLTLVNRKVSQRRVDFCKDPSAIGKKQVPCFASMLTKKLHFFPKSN
LEDGF integ inh: blockers of LEDGF/p75-dependent integrase strand transfer – biochemical, TR-FRET, high throughput, primary screen. HIV-1 integrase (with human LEDGF/p75). TR-FRET IN-LEDGF/p75 DNA integration, Eu/Cy5. inhibition, % at 3.7 µM. 0.64% of 370,000 active;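 active = inhibition above the screen-wide mean plus 3 SD, cut at about 13% in these data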;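 note: signal is the Cy5 over europium emission ratio at 671 and 618 nm; 0% = plate median of compound wells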
Active calls of the source: *; x = not tested or not shown. Only some compounds are listed: those with a hit (about 1.8% of all), similar ones and a draw of the others.

SMILES	TDP2 absorb	NSD2 HMT inh	UHRF1 binding	MBD2 DNA inh	CASP6 VEID inh	LEDGF integ inh
CSC1=NSC2=NC(=O)/C(=C/c3coc4ccc(O)cc4c3=O)C(=N)N12	10.5	x	1.6	-5.5	39.9*	11.4
CCCCNC(=O)N1CCOCCOCCN(C(=O)NCCCC)CCOCCOCC1	2.4	-0.1	-2.5	5.5	x	1.2
COc1ccc(-c2c(C)n([O-])c(C)c(C)[n+]2=O)cc1OC	6.5	-2.1	23.1*	8.4	x	2.0
Cc1ccc(S(=O)(=O)N(C)C[C@H]2Oc3cc(C#CC4CCCC4)ccc3S(=O)(=O)N([C@H](C)CO)C[C@H]2C)cc1	-2.5	x	21.5*	5.5	-0.8	0.2
Cc1cccc(N2CCN(C(=O)C3CCN(S(=O)(=O)N4CCOCC4)CC3)CC2C)c1 (centres undefined)	-5.4	-1.9	74.2*	2.0	-2.6	0.8
Oc1ccc(/C=N/Nc2ccnc3cc(Cl)ccc23)c(O)c1	-4.3	2.6	-2.1	0.9	69.2*	0.1
C[C@@H]1CN([C@@H](C)CO)C(=O)c2cc(NC(=O)CCCN(C)C)ccc2O[C@H]1CN(C)Cc1ccc(-c2ccccc2)cc1	x	x	x	x	3.0	x
O=C(O)c1sccc1Oc1ccc(NS(=O)(=O)c2cccc(F)c2)cc1	-5.2	1.9	31.1*	11.5	x	-3.2
Cc1c(CC(=O)O)c(=O)oc2cc3oc4c(c3cc12)CCCC4	0.7	-1.5	25.6*	-0.3	3.0	-2.1
CCN1CCN(c2c(Cl)cccc2NC(=O)c2ccco2)CC1	-0.7	4.8	23.2*	11.2	x	4.8
O=C(O)c1cccc(S(=O)(=O)NNc2ccccc2C(F)(F)F)c1	-5.0	-1.9	-0.8	-0.9	40.5*	1.4
O=C(OCC(=O)c1ccc[nH]1)c1ccc(Br)cc1	8.5	-1.6	16.5	4.1	0.3	5.4
CCCCNC(=O)C[C@@H]1C[C@@]2(C(=O)OCC)CCC=C2N(Cc2ccc3c(c2)OCO3)C1=O	2.3	x	21.3*	7.1	1.7	-1.8
CC(CN1CCCC1)C(=O)NN (centres undefined)	2.2	-2.2	0.6	3.1	-84.4	-4.2
O=C(c1ccccn1)N1C[C@@H]2[C@H](c3ccccc31)[C@@H](CO)N2C(=O)Nc1ccccc1F	x	x	x	x	1.4	x
O=C(Nc1ccccc1)C1CCN(S(=O)(=O)c2ccc3c(c2)OCCO3)CC1	-0.6	1.8	4.6	3.1	36.5*	-3.4
O=C(COC(=O)c1cc([N+](=O)[O-])ccc1N1CCCC1)Nc1ccccc1OC(F)F	-9.7	3.8	0.3	-5.2	0.7	-7.9
COC(=O)CCCn1cc(CN2CC(N3CCN(C)CC3)CS2(=O)=O)nn1 (centres undefined)	-3.2	x	24.1*	8.1	-10.9	5.0
COCC(=O)N[C@@H]1CC[C@H](CC(=O)NCc2ccccc2OC)O[C@@H]1CO	x	x	x	x	-2.1	x
O=C(Cn1cc(C(F)(F)F)ccc1=O)N1CCCc2ccccc21	5.0	0.8	-0.3	-1.2	-1.0	-1.5
O=C(Cc1ccccn1)NCC[C@H]1CC[C@@H](NC(=O)Nc2ccccc2)[C@@H](CO)O1	x	x	x	x	-2.0	x
O=C(CCCN1CC=C(n2c(=O)[nH]c3ccccc32)CC1)c1ccc(F)cc1	-0.6	x	22.8*	2.4	-0.9	-1.9
O=C(OCC(=O)N1CCc2ccccc21)c1ccccc1F	-0.8	-5.5	4.3	1.6	0.4	4.2
Cc1cccc(N=[N+]([O-])c2cccc(C)n2)n1	0.6	x	41.8*	-2.4	0.6	5.2
COc1ccc(S(=O)(=O)NCc2cccs2)cc1	-0.1	3.6	47.9*	5.7	x	-0.2
SMILES	TDP2 absorb	NSD2 HMT inh	UHRF1 binding	MBD2 DNA inh	CASP6 VEID inh	LEDGF integ inh
Cn1c(=O)c2c(ncn2CC(=O)OCC(=O)Nc2ccccc2)n(C)c1=O	7.3	-4.4	0.1	1.5	-6.1	3.0
CCN(CCO)Cc1csc2cccc(Br)c12	10.0	3.4	-3.4	2.6	x	-1.9
COC(=O)C1CN(Cc2cn(Cc3ccccc3)nn2)CCS(=O)(=O)N1Cc1ccccc1 (centres undefined)	-5.8	x	28.1*	5.7	x	-0.6
CC1CCN(C(=O)c2ccc3c(c2NCCO)C(=O)c2ccccc2C3=O)CC1	-9.4	x	-19.7	-26.9	x	-1.3
Cc1ccc(Nc2ncnc3sccc23)c(C)c1	0.2	-2.4	2.9	4.6	98.8*	-3.3
Cc1ccc(S(=O)(=O)/N=C2/C=C(C3C(=O)CC(C)(C)CC3=O)C(=O)c3ccccc32)cc1	51.1*	x	4.1	-13.1	x	39.7*
CCS(=O)(=O)N1CCN(c2ccc(S(=O)(=O)N3CCOCC3)cc2)CC1	-2.5	3.7	31.4*	4.6	-1.1	-3.4
CC(C)NC(=O)N(C)C[C@H]1OCCCC[C@H](C)Oc2ccc(NS(=O)(=O)c3ccccc3)cc2C(=O)N([C@H](C)CO)C[C@H]1C	3.2	x	22.2*	7.0	-1.6	4.8
C[C@H](CO)N1C[C@H](C)[C@@H](CN(C)C(=O)Cc2ccccn2)Oc2ncc(C#CC3CCCCC3)cc2C1=O	x	x	x	x	-0.2	x
COc1ccccc1C(=O)N1CCN(C(=O)[C@H]2O[C@@H](n3cnc4c(N)ncnc43)[C@H](O)[C@@H]2O)CC1	-5.7	x	24.1*	11.7	3.1	-0.2
CO[C@@H]1CN(C)C(=O)c2ccc(NC(C)=O)cc2OC[C@H](C)N(Cc2ccccn2)C[C@H]1C	x	x	x	x	-2.0	x
Cc1ccc(S(=O)(=O)N2CCCCC2)cc1NC(=O)COC(=O)c1cccn1C	1.8	0.5	40.0*	3.0	-3.1	-5.3
O=C(C[C@H]1C[C@@H]2c3cc(NC(=O)CC4CC4)ccc3O[C@@H]2[C@@H](CO)O1)NCc1ccc2c(c1)OCO2	x	x	x	x	0.9	x
CC1CCC/C(=C\Nc2ccc(O)cc2)C1=O (centres undefined)	7.7	7.7	-7.0	-5.0	x	3.0
Cc1noc(C)c1NC(=O)Nc1ccc2c(c1)C(=O)N([C@H](C)CO)C[C@@H](C)[C@H](CN(C)Cc1ccc(C(F)(F)F)cc1)OCCCC[C@H](C)O2	x	x	x	x	3.0	x
O=C(OCc1ccccc1)/C(=C/c1cccc2ccccc12)NC(=O)c1ccccc1	-2.0	-2.9	8.1	0.0	x	1.2
Cc1cccc(Nc2ncnc3onc(-c4cccc(Cl)c4)c23)c1C	1.1	x	24.2*	-1.0	-3.2	1.3
